The structures appear in SMILES notation. ≈ marks a conversion by molar mass, not a printed value. Calls of active or inactive are those of the source. No cut-off for these calls is given here. Where a SMILES comes first, the peptide text is derived from it. Bridges are numbered along the chain shown (N, C = ends). [ ]: non-standard residue; d: D form. The star is where a group is joined. X1 = CC[C@H](C)CCCCC(=O)*; Orn = NCCC[C@H](N)C(=O)O; Dab = NCC[C@H](N)C(=O)O

For experiment [1], the system named is Staphylococcus aureus. Description: Bacteriolytic activity against Staphylococcus aureus LMG 8224 incubated for 2 hrs. It is filed as functional, organism-based. An outline of the steps:
(§1)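 Cultures grown 20 h were washed three times in HEPES with 5% glucose, adjusted to OD600 0.5 and exposed at 37 °C. OD600 was followed every 15 min for 2 h. Controls for E. coli were polymyxin B (2 μM) and erythromycin (32 μM). Controls for Gram-positive strains were gramicidin S (2 μM) and chloramphenicol (16 μM). Cells were then spotted on cMHB agar, 20 h, 37 °C, in triplicate.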

For experiment [2], the system named is Escherichia coli. In words: Bacteriolytic activity against Escherichia coli LMG 8223 incubated for 2 hrs. In kind it is functional, organism-based. The essentials: as §1
The test system of experiment [3] is Bacillus cereus. Description: Bacteriolytic activity against Bacillus cereus ATCC 10987 incubated for 2 hrs. It is filed as functional, organism-based. The essentials: as §1
The subject of experiment [4] is Enterococcus faecium. In words: Bacteriolytic activity against Enterococcus faecium LMG 16003 incubated for 2 hrs. In kind it is functional, organism-based. The essentials:
as §1

The subject of experiment [5] is DNA. In words: Stabilization of Staphylococcus aureus in G-quadruplex DNA GGA AGG AGG GGT GAC AGG G assessed as change in melting temperature at 10 uM incubated for 16 hrs by […]. In kind it is nucleic-acid assay. An outline of the steps: (§2)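 Readout was CD melting, not FRET: 2.5 μM oligonucleotide in 10 mM lithium cacodylate pH 7.4 with KCl set per sequence (initial Tm 60-70 °C). Annealed 95 °C 5 min, cooled to room temperature over 4 h, then ligand 10 μM (4 equiv) equilibrated 16 h at 20 °C. Ellipticity at 260 nm tracked every 0.1 °C, 20-95 °C at 5 °C/min; Tm by van't Hoff two-state fit.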

In the next experiment the test system is Klebsiella aerogenes. Description: Antibacterial activity against Enterobacter aerogenes LMG 02094 assessed as inhibition of bacterial growth incubated for 20 hrs by CLSI based broth microdilution method. In kind it is functional. An outline of the steps:
(§3)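 Broth microdilution in cation-adjusted Mueller-Hinton broth following CLSI guidelines. DMSO stocks were at 10 mM; compounds were twofold serially diluted over 128 to 2 μM. The inoculum was at 5 × 10⁵, prepared from colonies grown 20 h at 37 °C and adjusted to 0.5 McFarland. Plates ran 20 h at 37 °C with OD600 read-out. MIC was the lowest concentration inhibiting visible growth, in triplicate.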

Experiment [6] relates to Enterococcus faecalis. In words: Antibacterial activity against Enterococcus faecalis V583 assessed as inhibition of bacterial growth incubated for 20 hrs by CLSI based broth microdilution method. In kind it is functional. The essentials:
as §3

Experiment [7] has as its system DNA. Description: Stabilization of Escherichia coli in G-quadruplex DNA GGT GGG GAG GGG TAA GGG G assessed as melting temperature at 10 uM incubated for 16 hrs by […]. In kind it is nucleic-acid assay. An outline of the steps:
as §2

Experiment [8] has as its system Staphylococcus aureus. In words: Antibacterial activity against Staphylococcus aureus LMG 8224 assessed as inhibition of bacterial growth incubated for 20 hrs by CLSI based broth microdilution method. It is filed as functional. An outline of the steps: as §3
In experiment [9] the test system is DNA. Description: Stabilization of Staphylococcus aureus in G Quadruplex DNA GGGGCTAATTGGGGCTGGTGG assessed as change in melting temperature at 10 uM incubated for 16 hrs by […]. It is filed as nucleic-acid assay. An outline of the steps: as §2
Experiment [10] concerns Staphylococcus epidermidis. In words: Antibacterial activity against Staphylococcus epidermidis Tu3298 assessed as inhibition of bacterial growth incubated for 20 hrs by CLSI based broth microdilution method. In kind it is functional. The essentials:
as §3

Experiment [11] has as its system DNA. Description: Stabilization of Escherichia coli in G-quadruplex DNA GGG GGA GGA GGA CGG GGG assessed as change in melting temperature at 10 uM incubated for 16 hrs by FRET method. In kind it is nucleic-acid assay. To be noted: in the assay text read “by CD melting method” for “by FRET method”. An outline of the steps: as §2
In experiment [12] the test system is Enterococcus faecium. In words: Antibacterial activity against Enterococcus faecium LMG 11423 assessed as inhibition of bacterial growth incubated for 20 hrs by CLSI based broth microdilution method. To be noted: LMG 11423, 20 h.
The test system of experiment [13] is Enterococcus faecalis. Description: Antibacterial activity against Enterococcus faecalis LMG 16216 assessed as inhibition of bacterial growth incubated for 20 hrs by CLSI based broth microdilution method. It is filed as functional. The essentials:
as §3

The test system of experiment [14] is DNA. Description: Stabilization of Staphylococcus aureus in G-quadruplex DNA GGGTTTGGGGCGGCGGTTGG assessed as change in melting temperature at 10 uM incubated for 16 hrs by FRET method. It is filed as nucleic-acid assay.
Another experiment has as its system Pseudomonas aeruginosa. In words: Antibacterial activity against Pseudomonas aeruginosa LMG 6395 assessed as inhibition of bacterial growth incubated for 20 hrs by CLSI based broth microdilution method. In kind it is functional. An outline of the steps: as §3
The test system of experiment [15] is DNA. In words: Stabilization of Escherichia coli in G-quadruplex DNA GGG GCG GGG TGG GTT GG assessed as change in melting temperature at 10 uM incubated for 16 hrs by CD melting method.
Experiment [16] has as its system Staphylococcus aureus. In words: Antibacterial activity against Staphylococcus aureus LMG 15975 assessed as inhibition of bacterial growth incubated for 20 hrs by CLSI based broth microdilution method. In kind it is functional. The essentials:
as §3

The test system of another experiment is Enterobacter cloacae. In words: Antibacterial activity against Enterobacter cloacae LMG 02783 assessed as inhibition of bacterial growth incubated for 20 hrs by CLSI based broth microdilution method. It is filed as functional. The essentials: as §3
The subject of a further experiment is Acinetobacter baumannii. Description: Antibacterial activity against Acinetobacter baumannii LMG 01041 assessed as inhibition of bacterial growth incubated for 20 hrs by CLSI based broth microdilution method. In kind it is functional. The essentials:
as §3

Experiment [17] relates to DNA. Description: Stabilization of Staphylococcus aureus in G-quadruplex DNA GGA AGG AGG GGT GAC AGG G assessed as melting temperature at 10 uM incubated for 16 hrs […]. It is filed as nucleic-acid assay. An outline of the steps:
as §2

For experiment [18], the system named is DNA. Description: Stabilization of Escherichia coli in G-quadruplex DNA GGG GGA GGA GGA CGG GGG assessed as melting temperature at 10 uM incubated for 16 hrs by […]. It is filed as nucleic-acid assay. The essentials:
as §2

Experiment [19] has as its system DNA. Description: Stabilization of Staphylococcus aureus in G Quadruplex DNA GGGGCTAATTGGGGCTGGTGG assessed as melting at 10 uM incubated for 16 hrs temperature by […]. It is filed as nucleic-acid assay. The essentials:
as §2

The subject of experiment [20] is DNA. Description: Stabilization of Staphylococcus aureus in G-quadruplex DNA GGGTTTGGGGCGGCGGTTGG assessed as melting temperature at 10 uM incubated for 16 hrs by […]. It is filed as nucleic-acid assay. An outline of the steps:
as §2

The next experiment concerns Salmonella enterica. In words: Antibacterial activity against Salmonella enterica LMG 07233 assessed as inhibition of bacterial growth incubated for 20 hrs by CLSI based broth microdilution method. It is filed as functional. An outline of the steps:
as §3

Experiment [21] has as its system Bacillus cereus. Description: Antibacterial activity against Bacillus cereus ATCC 14579 assessed as inhibition of bacterial growth incubated for 20 hrs by CLSI based broth microdilution method. In kind it is functional. An outline of the steps: as §3
Experiment [22] has as its system Escherichia coli. Description: Antibacterial activity against Escherichia coli LMG 8223 assessed as inhibition of bacterial growth incubated for 20 hrs by CLSI based broth microdilution method. It is filed as functional. The essentials:
as §3

For experiment [23], the system named is Staphylococcus aureus. In words: Antibacterial activity against Staphylococcus aureus LMG 10147 assessed as inhibition of bacterial growth incubated for 20 hrs by CLSI based broth microdilution method. In kind it is functional. The essentials: as §3
The subject of experiment [24] is Bacillus cereus. In words: Antibacterial activity against Bacillus cereus ATCC 10987 assessed as inhibition of bacterial growth incubated for 20 hrs by CLSI based broth microdilution method. In kind it is functional. The essentials:
as §3

Experiment [25] deals with DNA. In words: Stabilization of Escherichia coli in G-quadruplex DNA GGG GCG GGG TGG GTT GG assessed as melting temperature at 10 uM incubated for 16 hrs by FRET method. In kind it is nucleic-acid assay.
Experiment [26] concerns Enterococcus faecalis. In words: Antibacterial activity against Enterococcus faecalis LMG 08222 assessed as inhibition of bacterial growth incubated for 20 hrs by CLSI based broth microdilution method. It is filed as functional. An outline of the steps: as §3
Experiment [27] relates to DNA. In words: Stabilization of Escherichia coli in G-quadruplex DNA GGT GGG GAG GGG TAA GGG G assessed as change in melting temperature at 10 uM incubated for 16 hrs by FRET method. In kind it is nucleic-acid assay. The settings on record: in the assay text read “by CD melting method” for “by FRET method”. An outline of the steps: as §2
The subject of experiment [28] is Enterococcus faecium. In words: Antibacterial activity against Enterococcus faecium LMG 16003 assessed as inhibition of bacterial growth incubated for 20 hrs by CLSI based broth microdilution method. In kind it is functional. The essentials: as §3
The test system of another experiment is Klebsiella pneumoniae. Description: Antibacterial activity against Klebsiella pneumoniae LMG 20218 assessed as inhibition of bacterial growth incubated for 20 hrs by CLSI based broth microdilution method. In kind it is functional. An outline of the steps:
as §3

Turning to `CC(C)C[C@@H]1NC(=O)[C@H](CCCN)NC(=O)[C@H](C(C)C)NC(=O)[C@@H]2CCCN2C(=O)[C@@H](Cc2ccccc2)NC(=O)[C@H](CC(C)C)NC(=O)[C@H](CCCN)NC(=O)[C@H](C(C)C)NC(=O)[C@@H]2CCCN2C(=O)[C@@H](Cc2ccccc2)NC1=O` (cyclo(V[Orn]L[dF]PV[Orn]L[dF]P)), the outcome with Staphylococcus aureus [1], in the experiment on Escherichia coli [2], in the experiment with Bacillus cereus [3] and in the experiment with Enterococcus faecium [4] was Active.
On to `CC[C@H](C)CCCCC(=O)N[C@@H](CCN)C(=O)N[C@H](C(=O)N[C@@H](CCN)C(=O)N[C@H]1CCNC(=O)[C@H]([C@@H](C)O)NC(=O)[C@H](CCN)NC(=O)[C@H](CCN)NC(=O)[C@H](CC(C)C)NC(=O)[C@@H](Cc2ccccc2)NC(=O)[C@H](CCN)NC1=O)[C@@H](C)O` (X1-[Dab]T[Dab][Dab][Dab][dF]L[Dab][Dab]T; lactam 4-C), for which the outcome with Staphylococcus aureus [1], with Escherichia coli [2], with Bacillus cereus [3] and in the experiment on Enterococcus faecium [4] was Active.
For `CCCNc1cc2c3c(ccc4c3c1C(=O)N(CCCN(C)C)C4=O)C(=O)N(CCCN(C)C)C2=O`, the ΔTm worked out at 12 °C in the experiment with DNA [5]; 16.6 °C in the experiment on DNA [9]; 22.8 °C in the experiment with DNA [11]; 14.9 °C in the experiment on DNA [14]; 14.3 °C in the experiment with DNA [15]; 12.2 °C in the experiment with DNA [27]. For the same molecule, the MIC in the experiment on Klebsiella aerogenes was found to be 64 µM (≈ 31.6 µg/mL); with Enterococcus faecalis [6], 32 µM (≈ 15.8 µg/mL); in the experiment on Staphylococcus aureus [8] it was 128 µM (≈ 63.2 µg/mL); in [10], 128 µM (≈ 63.2 µg/mL); with Enterococcus faecium [12], 16 µM (≈ 7.9 µg/mL); in the experiment on Enterococcus faecalis [13], 32 µM (≈ 15.8 µg/mL). The MIC was above 128 µM in the experiment on Pseudomonas aeruginosa; 128 µM (≈ 63.2 µg/mL) with Staphylococcus aureus [16]; above 128 µM in the experiment with Enterobacter cloacae; 64 µM (≈ 31.6 µg/mL) with Acinetobacter baumannii; above 128 µM with Salmonella enterica; 64 µM (≈ 31.6 µg/mL) in the experiment on Bacillus cereus [21]. For the same molecule, the MIC in the experiment with Escherichia coli [22] is above 128 µM; in the experiment with Staphylococcus aureus [23], 128 µM (≈ 63.2 µg/mL); in the experiment on Bacillus cereus [24] it was 64 µM (≈ 31.6 µg/mL); in the experiment with Enterococcus faecalis [26], 64 µM (≈ 31.6 µg/mL); in the experiment with Enterococcus faecium [28] it was 16 µM (≈ 7.9 µg/mL); in the experiment on Klebsiella pneumoniae, above 128 µM. In addition, the Tm was found to be 72.2 °C with DNA [7]; 76.2 °C with DNA [17]; 92.8 °C with DNA [18]; 77.6 °C with DNA [19]; 74.3 °C in the experiment with DNA [20]; 78 °C in the experiment on DNA [25].

The values are drawn from ChEMBL document CHEMBL5154669, “G-Quadruplex DNA as a Target in Pathogenic Bacteria: Efficacy of an Extended Naphthalene Diimide Ligand and Its Mode of Action” (J Med Chem, 2022).
